Only some compounds are listed: those with a hit (about 0.58% of all), similar ones and a draw of the others.
TRPML3 agonist: activates the human TRPML3 channel | HEK293 TRPML3-YFP, Fluo-8 calcium fluorescence; 100% = the carbachol control signal | actives 0.29% (n = 220,000) | activation, % at 3 µM;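 active means activation above its plate's cutoff, the mean activation of the plate's test wells plus 3 SD, cut at about 12% in these data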;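 further: 0% = DMSO only wells and 100% = carbachol wells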
Target sequence (Q8TDD5 whole entry, looked up): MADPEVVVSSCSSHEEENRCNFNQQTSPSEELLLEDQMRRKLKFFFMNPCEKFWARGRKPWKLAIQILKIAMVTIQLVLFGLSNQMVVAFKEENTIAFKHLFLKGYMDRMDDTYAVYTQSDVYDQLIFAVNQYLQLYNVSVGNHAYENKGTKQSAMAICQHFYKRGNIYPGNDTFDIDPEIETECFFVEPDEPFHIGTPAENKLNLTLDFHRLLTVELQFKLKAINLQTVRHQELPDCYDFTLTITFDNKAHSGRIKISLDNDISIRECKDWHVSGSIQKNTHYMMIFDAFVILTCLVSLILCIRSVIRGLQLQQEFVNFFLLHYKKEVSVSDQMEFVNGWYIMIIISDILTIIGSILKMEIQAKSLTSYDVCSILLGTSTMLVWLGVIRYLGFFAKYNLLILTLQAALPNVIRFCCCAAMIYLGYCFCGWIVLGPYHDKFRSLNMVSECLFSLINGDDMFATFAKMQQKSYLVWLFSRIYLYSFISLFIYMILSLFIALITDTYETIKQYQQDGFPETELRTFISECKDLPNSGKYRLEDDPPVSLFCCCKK
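Test system: TRPML3-YFP stable HEK293 cells. Doses: single point at 3 µM. Incubation: dye loading 1 h 37 °C then 30 min ambient, 125 s read. Signal: Fluo-8 calcium dye fluorescence, ex 470-495, em 515-575 nm. Measure: percent activation from peak-to-basal fluorescence ratio, scaled between DMSO and carbachol.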
zfTRPN1 agonist: activates the zebrafish TRPN1 channel; HEK293 zebrafish TRPN1-YFP, Fluo-8 calcium fluorescence; 100% = response to 87 µM carbachol; actives 0.18% (n = 220,000); activation, % at 3 µM; AID 1424;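 active means activation above its plate's cutoff, the mean activation of test wells on that plate plus 3 SD, cut at about 19% in these data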;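 further: 0% = DMSO alone and 100% = 87 µM carbachol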
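Material – zebrafish TRPN1-YFP in HEK293 cells · Doses – 3 µM single point · Schedule – dye 1 h 37 °C plus 30 min RT · Signal – Fluo-8 calcium fluorescence, excitation 470-495 nm, emission 515-575 nm · Read-out – % activation versus carbachol response · Control set – carbachol high, DMSO low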
V1aR counter: V1a receptor agonism, counter-screen for OXTR agonists | CHO-V1R cells, Fluo-8 calcium fluorescence, agonist mode; 0% DMSO, 100% 3 nM vasopressin | activation, % at 3 µM | actives 0.25% (n = 320,000) | AID 2797;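 active means activation above the mean activation of all tested compounds plus 3 SD, per screening run, cut at about 20% in these data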;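 further: signal is peak over basal fluorescence ratio across a 100 second FLIPR read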
OXTR agonist: agonists of human oxytocin receptor; AID 2435; activation, % at 3 µM; actives 0.32% (n = 320,000); CHO-OTR cells, Fluo-8 calcium fluorescence; normalized: DMSO 0%, oxytocin 100%;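 active means activation above the mean of all tested compounds plus 3 SD, cutoff set per screening run, cut at about 20% in these data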;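 further: peak over basal fluorescence ratio from a 100 s FLIPR kinetic read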
OXTR potentiator: potentiators of human oxytocin receptor. P30559. actives 0.061% (n = 320,000). activation, % at 3 µM. CHO-OTR cells, Fluo-8 calcium fluorescence, potentiator mode; 0% = oxytocin EC15, 100% = EC100;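 active means activation above that plate's cutoff, the mean activation of tested compounds plus 3 SD, cut at about 6.6% in these data, passing the limit was not always enough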;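 further: 100% uses oxytocin at 75 nM as the full agonist control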
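Assay system: CHO cell line stably expressing human OTR | Also added: Oxytocin at about EC15, sub-maximal agonist stimulus | Times: Compound 6 min at room temperature before oxytocin, 100 s read | Measured by: Fluo-8 intracellular calcium fluorescence, ex 470-495, em 515-575 nm | Controls: EC15 oxytocin alone as 0%, 75 nM oxytocin as 100%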
* = called active by the depositor; nt = not tested or not shown.

SMILES	TRPML3 agonist	zfTRPN1 agonist	V1aR counter	OXTR agonist	OXTR potentiator
CCC1(c2ccc(F)cc2)NC(=O)N(CC(=O)c2cc(C)n(C3CC3)c2C)C1=O (configuration not stated)	nt	nt	30.4*	31.3*	-22.3
CCN(CC)c1ccc2c(Cl)c(Br)c(=O)oc2c1	1.1	2.5	85.3*	62.5*	-21.6
Cc1ccc(/C=N/NC(=O)c2nnn(-c3nonc3N)c2-c2cccs2)cc1	nt	nt	42.4*	56.4*	-9.8
CN(C)S(=O)(=O)c1cc(NC(=O)Cn2ccsc2=N)ccc1Cl	0.9	0.8	-0.8	-0.9	-7.2
CC1=C/C(=C\C=C(C#N)C#N)N(C)c2ccccc21	16.9*	27.0*	32.0*	23.1*	-9.3
O=C(Nc1cccnc1)c1ccc(COc2cc(Cl)ccc2Cl)o1	-0.4	0.3	7.0	4.4	-21.7
O=C1c2cccc3c(O)ccc(c23)C(=O)N1Cc1ccco1	37.7*	79.2*	nt	nt	nt
C=CCN1C(c2cccc(C(F)(F)F)c2)=CS/C1=C(/C#N)c1nnc(N2CCOCC2)n1-c1ccccc1	60.6*	21.9*	-0.1	-2.4	-6.6
COc1ccc(CC(=O)NC(=S)Nc2cccc(C)c2)cc1	nt	nt	26.5*	26.1*	-20.1
C[C@]12c3[nH]c4ccccc4c3CCN1C(=O)C(CC(=O)NCCCn1ccnc1)C[C@@H]2C(=O)N1CCCCC1 (some centres not stated)	nt	nt	0.3	0.4	-1.5
O=C(O)c1ccc(N/N=C/C=C/c2ccc([N+](=O)[O-])o2)cc1	nt	nt	41.1*	29.3*	-7.8
CC(C)C[C@H](NC(=O)c1nc[nH]c1C(=O)N(C)Cc1ccccc1)C(=O)OC(C)(C)C	-0.9	-2.1	-1.8	-2.3	-4.4
COc1cc(/C=C2\SC(=S)N(NC(=O)c3ccc(O)cc3)C2=O)ccc1O	nt	nt	25.3*	63.7*	-9.7
O=S(=O)(c1ccc(S(=O)(=O)N2CCCC2)cc1)N1CCCCC1	nt	nt	0.5	0.6	-4.3
CCOc1ccc(NS(=O)(=O)c2ccc(C(=O)N3CCCC(C)C3)cc2)cc1 (configuration not stated)	nt	nt	39.3*	47.1*	-9.8
CN(c1ccccc1)S(=O)(=O)c1cccc2ccccc12	nt	nt	0.3	-1.7	-12.7
Cc1nnc(SCC(=O)c2cc(C)n(-c3ccc4c(c3)OCO4)c2C)s1	16.8*	27.3*	5.7	10.1	-11.6
CCCCN1C(=O)/C(=C/C=C2/CC(C)(C)CN2C)SC1=S	14.0*	26.1*	65.6*	51.6*	-20.1
CC(NC(=O)Nc1ccc([N+](=O)[O-])cc1)C(c1cccs1)N1CCCC1 (configuration not stated)	0.6	-0.2	55.5*	32.7*	-16.2
O=C1C(=O)N(C2CCCC2)C(=O)N1Cc1c(F)cccc1Cl	1.9	-1.6	-1.2	-1.3	-7.9
O=C(Nc1ccc(C(=O)NCCCN2CCCCC2)cc1)C1=CSCCO1	nt	nt	0.8	0.5	-5.3
CCC(=O)Nc1cccc(NC(=S)NC(=O)Cc2ccccc2)c1	-0.1	0.4	3.9	2.0	-12.8
O=C(Nc1ccc(S(=O)(=O)Nc2nccs2)cc1)c1cnc(Cl)c(Cl)c1	0.6	0.4	0.7	-0.6	-13.7
CN(C)c1ccc(/C=C/C(=O)c2ccc3c(c2)OCO3)cc1	nt	nt	77.0*	75.1*	-11.9
CCOCCCNc1nc2c(C)cccn2c(=O)c1/C=C1\SC(=S)N(C(C)CC)C1=O (configuration not stated)	7.9	19.9*	5.6	13.0	-13.0
CN1CCC/C1=C/C=C1\SC(=S)NC1=O	10.2	11.0	24.1*	45.7*	-11.9
N=C1/C(=C\c2coc3ccc(O)cc3c2=O)C(=O)N=C2SC=CN12	17.9*	84.2*	42.4*	47.1*	-25.7
O=C(N/N=C/c1ccc(N2CCOCC2)cc1)c1ccccc1OCCOc1ccccc1	0.5	-0.7	0.2	-2.2	-22.4
COc1ccc(OC)c2sc(N(CCCN(C)C)C(=O)CCS(=O)(=O)c3ccccc3)nc12	nt	nt	1.0	5.5	-0.8

Source: PubChem (The Scripps Research Institute Molecular Screening Center)
